Reference: ChEMBL document CHEMBL2407028, “Discovery of novel oxazolidinedione derivatives as potent and selective mineralocorticoid receptor antagonists” (Bioorg Med Chem Lett, 2013)

Columns and labels:
Rattus norvegicus = test: Volume of distribution at steady state in rat at 1 mg/kg, iv and 1 mg/lg, po; type: ADME, organism-based; set-up: dose 1 mg/kg, route oral; conditions: in vivo
Method in brief: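 Rats dosed at 1 mg/kg iv (n = 2) or 1 mg/kg po (n = 3), formulated at 1 mg/mL in PEG 200:water (70:30). Blood concentrations measured by LC/MS/MS after protein precipitation with acetonitrile.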

Estrogen receptor = biological target: T1, Estrogen receptor (Homo sapiens, UniProt P03372); test: Antagonist activity at estrogen receptor alpha (unknown origin) by NH Pro assay
T1 sequence (P03372 whole entry): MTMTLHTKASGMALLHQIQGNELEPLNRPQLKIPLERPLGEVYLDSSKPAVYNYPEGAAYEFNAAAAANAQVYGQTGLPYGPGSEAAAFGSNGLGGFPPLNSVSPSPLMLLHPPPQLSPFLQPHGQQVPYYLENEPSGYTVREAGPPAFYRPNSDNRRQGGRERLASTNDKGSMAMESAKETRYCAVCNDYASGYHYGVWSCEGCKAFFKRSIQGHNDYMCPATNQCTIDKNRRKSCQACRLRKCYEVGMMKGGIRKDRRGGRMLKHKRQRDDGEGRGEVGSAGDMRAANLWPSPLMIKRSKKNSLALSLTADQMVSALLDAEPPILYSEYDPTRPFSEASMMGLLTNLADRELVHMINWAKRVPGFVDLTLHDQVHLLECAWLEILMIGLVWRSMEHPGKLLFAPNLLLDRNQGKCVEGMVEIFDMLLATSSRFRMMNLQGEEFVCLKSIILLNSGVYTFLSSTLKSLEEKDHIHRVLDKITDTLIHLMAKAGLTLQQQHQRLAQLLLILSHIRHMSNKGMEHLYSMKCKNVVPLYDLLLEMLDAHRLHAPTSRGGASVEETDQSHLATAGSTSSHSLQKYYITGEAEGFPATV

Glucocorticoid receptor [1] = biological target: T2, Glucocorticoid receptor (Homo sapiens, UniProt P04150); test: Agonist activity at glucocorticoid receptor (unknown origin) by NH Pro assay
T2 sequence (P04150 whole entry): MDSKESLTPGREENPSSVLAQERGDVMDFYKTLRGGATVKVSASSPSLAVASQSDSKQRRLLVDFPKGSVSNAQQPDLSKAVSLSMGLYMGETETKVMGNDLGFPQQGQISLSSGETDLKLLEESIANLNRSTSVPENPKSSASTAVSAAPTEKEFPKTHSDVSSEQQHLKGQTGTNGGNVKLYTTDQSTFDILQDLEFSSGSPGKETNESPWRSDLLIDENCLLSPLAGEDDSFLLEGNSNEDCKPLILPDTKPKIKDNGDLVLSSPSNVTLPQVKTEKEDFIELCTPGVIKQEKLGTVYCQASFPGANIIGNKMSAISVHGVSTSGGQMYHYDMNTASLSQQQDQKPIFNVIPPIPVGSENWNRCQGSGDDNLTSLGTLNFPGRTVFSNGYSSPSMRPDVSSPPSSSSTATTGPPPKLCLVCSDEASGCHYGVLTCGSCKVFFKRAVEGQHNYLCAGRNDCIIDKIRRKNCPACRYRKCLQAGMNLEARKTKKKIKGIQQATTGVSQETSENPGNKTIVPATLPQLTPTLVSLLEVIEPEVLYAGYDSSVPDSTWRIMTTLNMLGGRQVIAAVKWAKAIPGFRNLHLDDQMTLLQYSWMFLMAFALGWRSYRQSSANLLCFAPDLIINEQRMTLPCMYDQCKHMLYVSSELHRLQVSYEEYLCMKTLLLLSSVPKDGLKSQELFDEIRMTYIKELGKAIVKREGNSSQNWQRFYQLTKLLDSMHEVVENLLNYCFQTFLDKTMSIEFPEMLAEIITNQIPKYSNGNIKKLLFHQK

Glucocorticoid receptor [2] = biological target: T2, Glucocorticoid receptor; test: Antagonist activity at glucocorticoid receptor (unknown origin) by NH Pro assay
[3] = biological target: T3, Mineralocorticoid receptor (Homo sapiens, UniProt P08235); test: Antagonist activity at human mineralocorticoid receptor assessed as inhibition of binding to coactivator peptide by NH Pro assay
T3 sequence (P08235 whole entry): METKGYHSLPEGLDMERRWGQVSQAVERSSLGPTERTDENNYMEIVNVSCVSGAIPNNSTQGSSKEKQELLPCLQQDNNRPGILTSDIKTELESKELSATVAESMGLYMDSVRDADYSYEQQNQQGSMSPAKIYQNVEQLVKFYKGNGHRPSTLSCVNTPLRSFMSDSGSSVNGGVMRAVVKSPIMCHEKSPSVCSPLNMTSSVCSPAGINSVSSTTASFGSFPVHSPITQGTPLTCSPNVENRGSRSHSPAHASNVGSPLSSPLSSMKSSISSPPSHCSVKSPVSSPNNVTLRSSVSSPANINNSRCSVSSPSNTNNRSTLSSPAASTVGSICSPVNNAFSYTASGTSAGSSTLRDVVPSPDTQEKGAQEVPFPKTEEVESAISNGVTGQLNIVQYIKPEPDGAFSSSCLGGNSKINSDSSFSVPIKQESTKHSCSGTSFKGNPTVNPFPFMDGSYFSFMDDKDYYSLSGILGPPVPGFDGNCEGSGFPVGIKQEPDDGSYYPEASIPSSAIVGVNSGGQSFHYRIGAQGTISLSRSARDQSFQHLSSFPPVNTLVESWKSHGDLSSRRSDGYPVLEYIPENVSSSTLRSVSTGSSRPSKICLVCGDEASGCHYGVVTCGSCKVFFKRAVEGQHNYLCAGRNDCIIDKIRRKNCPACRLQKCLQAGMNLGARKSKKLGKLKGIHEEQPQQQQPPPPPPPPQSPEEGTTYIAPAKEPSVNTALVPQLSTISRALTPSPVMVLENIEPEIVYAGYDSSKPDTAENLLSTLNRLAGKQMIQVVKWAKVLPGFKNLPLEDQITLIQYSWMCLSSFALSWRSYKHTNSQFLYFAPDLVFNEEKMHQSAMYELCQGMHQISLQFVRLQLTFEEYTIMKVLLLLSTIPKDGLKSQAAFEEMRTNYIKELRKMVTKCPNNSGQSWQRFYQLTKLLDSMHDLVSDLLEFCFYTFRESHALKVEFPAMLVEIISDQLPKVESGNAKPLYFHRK

## COc1cc(CNC(=O)[C@@]2(Cc3ccccc3)OC(=O)N([C@@H]3CCc4ccccc43)C2=O)cc(OC)c1
Rattus norvegicus
  Vdss: 4.7 L/kg
Estrogen receptor
  IC50: 17 µM
Glucocorticoid receptor [1]
  EC50: > 20 µM
Glucocorticoid receptor [2]
  IC50: > 20 µM
[3]
  IC50: 0.033 µM

## C[C@H](c1ccc(F)cc1)N1C(=O)O[C@](Cc2ccc(F)cc2)(C(=O)NCc2ccc(Cl)c(Cl)c2)C1=O
Rattus norvegicus
  Vdss: 7.9 L/kg
Estrogen receptor
  IC50: 7.3 µM
Glucocorticoid receptor [1]
  EC50: > 20 µM
Glucocorticoid receptor [2]
  IC50: 11 µM
[3]
  IC50: 0.18 µM
